From publication PMC2921709 (ChemMedChem, 2010)

Key:
IGROV = test: MTT growth inhibition, IGROV ovarian cancer cells; type: cell-based, human; conditions: Homo sapiens, IGROV, 72 h, read-out: GI50 IGROV
Outline: (§1)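 Cells seeded at 8 × 10^3 per well in 96-well plates and held 18 h at 37 °C, 5% CO2. Medium then replaced with test compound in complete medium at various concentrations for 72 h continuous exposure. Viability read by MTT. GI50 is the concentration giving 50% proliferation inhibition, from dose–response curves; mean ± SE of ≥3 independent experiments. Media: leukemia lines in RPMI-1640; solid-tumour lines in DMEM with penicillin G 115 U mL−1, streptomycin and 10% FBS.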

ML2 = test: MTT growth inhibition, ML-2 myeloid leukemia cells; type: cell-based, human; conditions: Homo sapiens, ML-2, 72 h, read-out: GI50 ML2
Outline: as §1

Jurkat cells [1] = test: Annexin V-FITC/PI apoptosis assay; type: cell-based, human; conditions: 24 h treatment
Outline: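 Jurkat cells exposed to test compound at various concentrations for 24 or 48 h, then harvested. Co-labelled with annexin V–FITC and PI and analysed by flow cytometry (excitation 488 nm; emission 525 and 585 nm). Reported as mean percentage of annexin-V-positive cells ± SEM, three independent experiments.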

[2] = system: Bovine brain tubulin (colchicine site); test: Inhibition of [3H]colchicine binding to tubulin; conditions: tubulin 1 μM, [3H]colchicine 5 μM
HeLa = test: MTT growth inhibition, HeLa cervix carcinoma cells; type: cell-based, human; conditions: Homo sapiens, HeLa, 72 h, read-out: GI50 HeLa
Outline: as §1

HL-60 = test: MTT growth inhibition, HL-60 promyelocytic leukemia cells; type: cell-based, human; conditions: Homo sapiens, HL-60, 72 h, read-out: GI50 HL-60
Outline: as §1

HT-29 = test: MTT growth inhibition, HT-29 colon adenocarcinoma cells; type: cell-based, human; conditions: Homo sapiens, HT-29, 72 h, read-out: GI50 HT-29
Outline: as §1

Bcl-2 in Jurkat cells = test: Flow cytometric analysis of Bcl-2 expression; type: cell-based, human; conditions: 24 and 48 h, flow cytometry
Outline: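 Jurkat cells incubated with test compound for 24 and 48 h, then pelleted and permeabilised with a Fix&Perm kit. Labelled with FITC-conjugated anti-Bcl-2 monoclonal antibody, washed and analysed by flow cytometry. Mean ± SEM of two independent experiments.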

[3] = system: caspase-3 in Jurkat cells; test: Caspase-3 activation by flow cytometry; type: cell-based, human; conditions: time- and concentration-dependent
K562 = test: MTT growth inhibition, K562 chronic myelogenous leukemia cells; type: cell-based, human; conditions: Homo sapiens, K562, 72 h, read-out: GI50 K562
Outline: as §1

MCF-7 = test: MTT growth inhibition, MCF-7 breast adenocarcinoma cells; type: cell-based, human; conditions: Homo sapiens, MCF7, 72 h, read-out: GI50 MCF-7
Outline: as §1

RS 4;11 = test: MTT growth inhibition, RS 4; type: cell-based, human; conditions: Homo sapiens, RS4-11, 72 h, read-out: GI50 RS 4;11
Outline: as §1

Hep G2 = test: MTT growth inhibition, HepG2 hepatoma cells; type: cell-based, human; conditions: Homo sapiens, HepG2, 72 h, read-out: GI50 Hep G2
Outline: as §1

Bovine brain tubulin = test: Inhibition of tubulin polymerization; type: biochemical; conditions: read-out: Tubulin Assembly IC50; tubulin 10 μM; 20 min incubation; ± SD
solid tumor cells = test: MTT growth inhibition, solid tumor cell lines; type: cell-based; conditions: Homo sapiens, 72 h, read-out: GI50, solid tumor cells
Outline: as §1

Jurkat cells [4] = test: Flow cytometric cell-cycle analysis; type: cell-based, human
Outline: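 Jurkat cells in exponential growth, 5 × 10^5 per sample, exposed to test compound at various concentrations for 24 h. Cells fixed in ice-cold 70% ethanol, treated with lysis buffer containing RNase A and 0.1% Triton X-100, then stained with PI. DNA content measured by flow cytometry and phases assigned from DNA histograms. Mean ± SEM of two independent experiments.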

Jurkat = test: MTT growth inhibition, Jurkat T-leukemia cells; type: cell-based, human; conditions: Homo sapiens, Jurkat, 72 h, read-out: GI50 Jurkat
Outline: as §1

Jurkat cells [5] = test: Mitochondrial membrane potential; type: cell-based, human; conditions: 0.5 and 0.1 μM, 24 and 48 h
Outline: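 After treatment, Jurkat cells were pelleted and resuspended in HBSS containing JC-1, then kept 10 min at 37 °C. They were spun again, taken up in HBSS and read by flow cytometry. Polarised mitochondria give red JC-1 aggregates (590 nm); depolarisation gives green monomers (530 nm).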

ARO = test: MTT growth inhibition, ARO anaplastic thyroid cells; type: cell-based, human; conditions: Homo sapiens, Thyroid cell, 72 h, read-out: GI50 ARO
Outline: as §1

Jurkat cells [6] = test: Mitochondrial ROS production; type: cell-based, human; conditions: 24 and 48 h
Outline: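 Jurkat cells treated with test compound for 24 or 48 h, pelleted, then loaded in HBSS with hydroethidine (HE) or H2-DCFDA for 30 min at 37 °C. Cells re-pelleted into HBSS and read by flow cytometry: 488 nm excitation, emission 585 nm (HE) and 530 nm (DCF). Fluorescence intensity given as % of untreated control; mean ± SEM, three independent experiments.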

leukemia cells = test: MTT growth inhibition, leukemia cell lines; type: cell-based, human; conditions: Homo sapiens, 72 h, read-out: GI50, leukemia cells
Outline: as §1

For `COc1cc(Cn2ccc3c4c(=O)cc(-c5ccccc5)[nH]c4ccc32)cc(OC)c1OC` [Compound 12, 7-Phenyl-3-(3,4,5-trimethoxybenzyl)-3H-pyrrolo[3,2-f]quinolin-9(6H)-one], the GI50 (IGROV) was 850 ± 200 nM, the GI50 (ML2) was 10 ± 2 nM and the “induction of apoptotic (annexin-V-positive) cells, in words” value (Jurkat cells [1]) was “remarkable induction of apoptotic cells”. For the same molecule, the “Colchicine Binding Inhibition [%], 5 μM” value ([2]; compound 5 μM) was 30 ± 4%, the “Colchicine Binding Inhibition [%], 50 μM” value ([2]; compound 50 μM) was 56 ± 2% and the GI50 (HeLa) was 400 ± 50 nM. For the same molecule, the GI50 (HL-60) was 2 ± 0.1 nM, the GI50 (HT-29) was 450 ± 100 nM and the “Bcl-2 expression, in words” value (Bcl-2 in Jurkat cells) was “decrease Bcl-2 expression”. For the same molecule, the “caspase-3 activation, in words” value [3] was “activate caspase-3”, the GI50 (K562) was 30 ± 7 nM and the GI50 (MCF-7) was 1400 ± 500 nM. The GI50 (RS 4;11) was 1 ± 0.1 nM, the GI50 (Hep G2) was 950 ± 150 nM and the IC50 (Bovine brain tubulin) was 1400 ± 200 nM. The GI50 (solid tumor cells) was 400 to 1400 nM, the “arrest in G2/M phase (cell population)” value (Jurkat cells [4]; 24 h, 0.25 μM, control 9.4 %) was 65% and the “effect on cell-cycle progression (G2/M arrest, in words)” value (Jurkat cells [4]; 24 h treatment) was “clear G2/M arrest pattern in a concentration-dependent manner”. For the same molecule, the GI50 (Jurkat) was 3 ± 0.1 nM, the “percentage of cells with low ΔΨmt (JC-1), in words” value (Jurkat cells [5]) was “significant increase in the percentage of cells with low ΔΨmt” and the GI50 (ARO) was 580 ± 150 nM. The “ROS production (HE, H2-DCFDA), in words” value (Jurkat cells [6]) was “induced the production of ROS relative to control cells” and the GI50 (leukemia cells) was 0.5 to 10 nM.
